# Compound activity (PubChem BioAssay)
# MrgX1 antag: antagonists of human MrgX1 receptor | MRGX1-HEK293 calcium flux, Fluo-4, BAM8-22 antagonism; stronger effect = lower value | B-score at 10 µM | 310,000 compounds, 1.3% hits | AID 588676;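 active means calcium-response B-score plate-corrected more than 3 library SD below zero, starting fluorescence within 5 deviations, no agonist response on first addition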;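 further: peak minus trough fluorescence over baseline after final BAM8-22 challenge near maximal dose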
# Target sequence (Q96LB2 whole entry, looked up): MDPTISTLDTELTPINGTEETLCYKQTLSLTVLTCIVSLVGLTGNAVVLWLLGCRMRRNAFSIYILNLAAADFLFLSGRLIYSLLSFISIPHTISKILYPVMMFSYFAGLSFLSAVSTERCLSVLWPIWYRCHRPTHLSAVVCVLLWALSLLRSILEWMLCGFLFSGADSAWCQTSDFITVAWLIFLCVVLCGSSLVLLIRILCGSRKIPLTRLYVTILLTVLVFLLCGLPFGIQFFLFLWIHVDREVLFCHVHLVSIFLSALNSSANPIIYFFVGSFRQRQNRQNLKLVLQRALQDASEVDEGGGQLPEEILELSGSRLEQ
# MrgX1 agonist: activates human MrgX1 receptor signaling | Q96LB2 | MrgX1-HEK293 cells, Fluo-4 calcium fluorescence, agonist mode; stronger effect = higher value | B-score at 10 µM | 310,000 compounds, 0.44% hits | AID 588627;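 active means calcium response B-score plate-corrected fluorescence ratio at least 3 library SD, with starting fluorescence B-score inside 5 SD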
#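 Material: MrgX1-expressing HEK293 cells; input: 15,000 cells per well; doses: test compound given as first of three sequential additions; schedule: overnight plating before 1 h dye loading; technique: Fluo-4 NW calcium-flux fluorescence, kinetic read; evaluation: baseline-normalised fluorescence change ratio, B-scored; control set: plate-wise positive and negative controls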
# RGS4 act: potentiators or activators of RGS4; HEK293 M3R/inducible RGS4, carbachol calcium flux Fluo4; stronger effect = lower value; B-score at 10 µM; 310,000 compounds, 0.92% hits; AID 463111;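 active means B-score of the integrated calcium signal more than 4 SD below the library mean, with starting fluorescence not abnormally high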;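 further: negative B-score means reduced calcium response which marks RGS4 activation or potentiation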
#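 Material: Inducible-RGS4 HEK293 cells carrying M3 receptor; also added: carbachol at ECmax as muscarinic agonist stimulus; incubation: compound preincubation 20 min at room temperature before agonist; signal: Fluo4-AM (2 µM) calcium-flux fluorescence, kinetic read; measure: integrated calcium ratio converted to B score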
# MrgX1 PAM: human MrgX1 positive allosteric modulation, primary screen; 310,000 compounds, 0.63% hits; B-score at 10 µM; AID 588675; MrgX1-HEK293, Fluo-4 calcium flux, FDSS; stronger effect = higher value;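 active means plate-corrected calcium response at least 3 library SD above typical, normal starting fluorescence, not activating the receptor alone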;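 further: compound read alongside a low EC10 to EC30 dose of BAM8-22 agonist; peak minus trough fluorescence over baseline measured at the second addition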
# RGS4 block: human RGS4 inhibition. HEK293 M3R/RGS4 inducible, Fluo-4 calcium flux; stronger effect = higher value; triggered by carbachol at its EC20. AID 463165. 310,000 compounds, 0.45% hits. B-score at 10 µM. P49798;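 active means B-score, a plate-corrected calcium signal, over three deviations above library mean, with baseline fluorescence within five deviations of library mean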;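 further: RGS4 expression induced by doxycycline in cells with stable M3 receptor; B-score is computed from the integrated fluorescence ratio over baseline after carbachol; higher B-score means a larger calcium signal and so more RGS4 inhibition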
# Target sequence (P49798 whole entry, looked up): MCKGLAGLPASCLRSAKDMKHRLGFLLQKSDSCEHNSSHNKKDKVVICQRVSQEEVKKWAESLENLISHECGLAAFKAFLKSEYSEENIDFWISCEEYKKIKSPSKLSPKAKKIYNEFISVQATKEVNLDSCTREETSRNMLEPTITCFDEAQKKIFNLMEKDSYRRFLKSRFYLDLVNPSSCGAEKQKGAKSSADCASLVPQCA
# RGS4 block valid: RGS4 inhibitor validation | shares compounds with RGS4 block | HEK293 M3R/RGS4, carbachol calcium Fluo-4 fluorescence; carbachol added at its EC20; 0 = buffer wells, 100 = carbachol control | calcium response, % at 10 µM | 1,700 compounds, 65% hits;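 active means duplicate-averaged calcium response above the buffer-only control mean plus 5 SD of those controls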;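 further: integrated fluorescence ratio F max minus min over baseline F0; higher response in RGS4-induced cells means RGS4 inhibition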
# RGS4 uninduced: checks RGS4 inhibitor effects in non-induced HEK293 M3R cells; shares compounds with RGS4 block; carbachol calcium Fluo-4; submaximal (EC20) carbachol stimulus; buffer wells 0%, carbachol control wells 100%; activity (percent), % at 10 µM; 1,900 compounds, 20% hits; AID 493000; call rule not given here;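 further: RGS4 induction absent so cells express M3R without RGS4; higher means more calcium signal and flags a non-specific hit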
# M3R basal Ca ctr: second RGS4 inhibitor counter-screen in uninduced cells lacking carbachol | HEK293 M3R/RGS4 non-induced, Fluo-4 calcium, no carbachol; normalised: buffer wells 0%, carbachol wells 100% | calcium response (agonist-mode artifact), % at 10 µM | 1,900 compounds, 22% hits | AID 493001 | shares compounds with RGS4 block;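 active means duplicate-averaged calcium rise in uninduced cells above buffer wells' mean plus 5 SD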
# MrgX1 ag reconf: reconfirmed activator of human MrgX1 receptor signaling | MrgX1-HEK293, Fluo-4 calcium fluorescence, FDSS | activation, % at 10 µM | shares compounds with MrgX1 agonist | AID 602412 | 600 compounds, 78% hits;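 active means calcium signal rise, corrected for plate position, at least 3 library SD high, with starting brightness within 5 such deviations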
# HEK293 Ca flux: counter-screen for MrgX1 antagonists: effect in parental HEK293 cells. fluorescence ratio F(max-min)/F0 at 10 µM. AID 624111. Fluo-4 calcium fluorescence, FDSS. shares compounds with MrgX1 antag. 4,000 compounds, 2% hits;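 active means duplicate-averaged calcium fluorescence ratio at least three times the standard deviation of buffer wells, a nonspecific response in parental cells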
# HEK293 Ca counter: MrgX1 allosteric activator counter-screen hit in parental HEK293 cells | parental HEK293 calcium flux, Fluo-4 fluorescence ratio; stronger effect = higher value | fluorescence ratio F(max-min)/F0 at 10 µM | AID 624114 | shares compounds with MrgX1 antag | 4,000 compounds, 0.4% hits;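 active means calcium fluorescence ratio, averaged over duplicates, at least 3 SD of the buffer-well ratio, meaning a nonspecific response in receptor-free cells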;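 further: untransfected parental HEK293 lacking MrgX1 used as counterscreen for MrgX1 allosteric activators; fluorescence change taken during the second addition on a kinetic imager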
# HEK293 Ca cntr2: MrgX1 activator counter-screen hit in parental HEK293 cells; shares compounds with MrgX1 antag; Fluo-4 calcium fluorescence (FDSS); stronger effect = higher value; fluorescence ratio F(max-min)/F0 at 10 µM; 4,000 compounds, 8.7% hits;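 active means calcium fluorescence ratio at least three times the spread of buffer wells, meaning a non-specific response in parental cells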
# An asterisk follows results filed as active; i = inactive; · = not tested or not shown. An excerpt weighted towards active compounds, which were near 3.5% of everything screened.
SMILES,MrgX1 antag,MrgX1 agonist,RGS4 act,MrgX1 PAM,RGS4 block,RGS4 block valid,RGS4 uninduced,M3R basal Ca ctr,others
COCCNC(=O)Cn1cc(C(=O)c2ccccc2F)c2ccccc21,i,i,i,i,i,·,·,·,
O=C1NC(=O)C(=Cc2ccc(-c3ccc(Cl)cc3)o2)C(=O)N1,i,i,i,i,14*,16%*,i,8.5%*,
O=C(c1ccccc1F)N1C[C@H]2C[C@@H](C1)c1cccc(=O)n1C2,i,i,i,i,i,·,·,·,
CCc1ccc(NP(=O)(Oc2ccccc2F)Oc2ccccc2F)cc1,i,i,i,i,i,·,·,·,
Cc1ccc2c(c1)N(C(=O)CCC(=O)N1CCC3(CC1)OCCO3)CCO2,i,i,i,i,i,·,·,·,
Cc1ccc(/C=C2\C(=O)NC(=O)N(CCc3ccc(F)cc3)C2=O)o1,i,i,i,i,i,·,i,8.5%*,
O=C1NC(=O)N(Cc2ccc(F)cc2)C(=O)/C1=C/c1cccs1,i,i,i,i,30*,15%*,i,i,
CN(C)c1ccc(P(=S)(N(C)C)N(C)C)cc1,i,i,i,i,i,·,·,·,
O=c1cccc2n1CC1CNC[C@H]2C1,i,i,·,i,·,·,·,·,
O=C(N/N=C/c1c(O)n(Cc2ccc(F)cc2)c(=O)[nH]c1=O)c1ccccc1,i,i,i,i,i,·,i,i,
COc1ccc(C2(c3cccc(O)c3OC)CCN(C(C)=O)CC2)cc1O,i,i,i,i,i,·,·,·,
COc1ccc(N2C(=O)/C(=C/c3ccc(C)o3)C(=O)NC2=S)cc1,·,·,i,·,i,·,33%*,12%*,
O=c1oc2ccccc2c(O)c1C(c1ccc([N+](=O)[O-])cc1)c1c(O)c2ccccc2oc1=O,·,·,i,·,4.9*,30%*,i,i,
Nc1ccc(CCN2CCN(c3cccc(C(F)(F)F)c3)CC2)cc1,i,i,i,i,i,·,·,·,
O=C1CCCN1CC#CCN1CCCC1,i,52*,i,i,i,·,·,·,MrgX1 ag reconf=226%*;HEK293 Ca flux=i;HEK293 Ca counter=i;HEK293 Ca cntr2=49*
CNc1ccc2oc(C[C@H]3O[C@@]4(CC[C@H]3C)O[C@H]([C@H](C)C(=O)c3ccc[nH]3)[C@H](C)C[C@H]4C)nc2c1C(=O)O,i,160*,i,i,i,·,·,·,MrgX1 ag reconf=823%*;HEK293 Ca flux=i;HEK293 Ca counter=i;HEK293 Ca cntr2=158*
C=CC[N+]1(C)CC[C@]23c4c5ccc(O)c4O[C@H]2C(=O)CC[C@@]3(O)[C@H]1C5 (stereo partly specified),i,i,i,i,i,·,·,·,
COc1ccc(C2CC(c3c(O)n(CCc4ccccc4)c(=O)[nH]c3=O)=NN2)cc1OC (stereo unspecified),i,i,i,i,8.1*,i,i,i,
O=C1NC(=O)C(=Cc2ccc(-c3ccc(F)cc3O)o2)C(=O)N1,i,i,i,i,40*,74%*,32%*,10%*,
CN1CCc2c(C#N)c(Cl)nc(Cl)c2C1,i,i,i,i,i,·,·,·,
O=C1/C(=C\c2ccncc2)N2CCC1CC2,i,i,i,i,i,·,·,·,
O=C1/C(=C\c2ccc(Cl)c(Cl)c2)N2CCC1CC2,i,i,i,i,21*,16%*,i,i,
O=C(C[N+]12CCC(CC1)C(CO)C2)c1ccc(Br)cc1 (stereo unspecified),i,i,i,i,i,·,·,·,
COc1ccc(OCC#CCN2CCC(C)CC2)cc1,i,i,i,i,i,·,·,·,
O=C1NC(=O)C(=Cc2ccc(-c3ccc(S(=O)(=O)N4CCOCC4)cc3)o2)C(=O)N1,i,i,i,i,i,·,·,·,
SMILES,MrgX1 antag,MrgX1 agonist,RGS4 act,MrgX1 PAM,RGS4 block,RGS4 block valid,RGS4 uninduced,M3R basal Ca ctr,others
C/C(=N\N1CCCCCC1)c1c(O)n(-c2ccc(C)cc2)c(=O)[nH]c1=O,i,i,i,i,i,·,·,·,
CCN(CC)C(=O)Cn1cc(/C=C2\C(=O)NC(=O)N(c3ccccc3F)C2=O)c2ccccc21,i,27*,i,i,6.6*,38%*,i,430%*,
NC1=Nc2ccccc2Oc2ccccc21,i,55*,i,i,i,·,·,·,MrgX1 ag reconf=226%*;HEK293 Ca flux=i;HEK293 Ca counter=i;HEK293 Ca cntr2=i
O=C1/C(=C\c2cc3c(cc2Cl)OCO3)N2CCC1CC2,i,i,i,i,i,·,·,·,
O=C1/C(=C\c2ccc(Cl)cc2Cl)N2CCC1CC2,i,i,i,i,7.7*,6.5%*,i,i,
Cc1ccc2c(c1)=NC(=O)/C(=C/c1c(O)[nH]c(=O)[nH]c1=O)C=2,i,i,i,i,i,·,i,i,
CN1CCN(c2ccc3c(c2)S(=O)(=O)c2ccccc2C3=O)CC1,i,28*,i,i,i,·,·,·,MrgX1 ag reconf=i;HEK293 Ca flux=i;HEK293 Ca counter=i;HEK293 Ca cntr2=51*
O=[N+]([O-])c1ccc(N2CCCC(C(F)(F)F)C2)c2ccncc12 (stereo unspecified),i,i,i,i,i,·,·,·,
Cc1ccc(/C=C2\C(=O)NC(=S)N(c3cccc(F)c3)C2=O)o1,i,i,i,i,16*,34%*,i,i,
CCOP(=O)(OCC)C(Cc1ccccc1)NC(C)=O (stereo unspecified),i,i,i,i,i,·,·,·,
CNC(C(=O)c1ccccc1)C(OC(C)=O)c1cccc([N+](=O)[O-])c1 (stereo unspecified),i,i,i,i,i,·,·,·,
